# MEKK2 mut-MEK5: signal of MEK5 binding to mutant human MEKK2 PB1 domain; bead flow cytometry, Alexa488-MEK5 binding to MEKK2 mutant; percent response, % at 10 µM; hit rate 0.35% among 290,000; in the data active = percent response above about 24%, passing the limit was not always enough
# NS3 helicase inh: HCV NS3 helicase inhibition; AID 1800; inhibition, % at 10.9 µM; hit rate 0.56% among 290,000; NS3 helicase DNA unwinding, Cy5 molecular beacon fluorescence;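 active = inhibition above the mean of all tested compounds plus 3 SD, set per campaign, cut at about 35% in these data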;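 also: 0% = DMSO wells and 100% = thioflavine S control wells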
#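 Control set: DMSO versus 110 µM thioflavine S; Material: NS3 helicase fragment of HCV; Measured by: Cy5 fluorescence at 0 and 60 min, beacon hairpin quenching; Read-out basis: percent inhibition from t60/t0 fluorescence ratio; Times: reaction time 60 min, 25 °C; Repeats: single replicate; Compound dosing: single dose, 10.9 µM nominal final, DMSO 0.8% final.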
# MEKK3 PB1 HTS: raises or lowers MEK5 binding to the human MEKK3 PB1 domain; Q99759; bead-based flow cytometry, Alexa488-MEK5 binding to MEKK3; actives lie on both sides; 0 = blocked by unlabeled MEK5, 100 = vehicle; binding response (% of control), % at 10 µM; hit rate 1.4% among 290,000;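 active = binding response more than 3 SD above or below the average of its plate-row segment, actives on both sides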;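 also: Alexa488 bead fluorescence after subtracting the streptavidin-only scavenger bead signal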
# Target sequence (Q99759 whole entry, looked up, the tested form may be a part): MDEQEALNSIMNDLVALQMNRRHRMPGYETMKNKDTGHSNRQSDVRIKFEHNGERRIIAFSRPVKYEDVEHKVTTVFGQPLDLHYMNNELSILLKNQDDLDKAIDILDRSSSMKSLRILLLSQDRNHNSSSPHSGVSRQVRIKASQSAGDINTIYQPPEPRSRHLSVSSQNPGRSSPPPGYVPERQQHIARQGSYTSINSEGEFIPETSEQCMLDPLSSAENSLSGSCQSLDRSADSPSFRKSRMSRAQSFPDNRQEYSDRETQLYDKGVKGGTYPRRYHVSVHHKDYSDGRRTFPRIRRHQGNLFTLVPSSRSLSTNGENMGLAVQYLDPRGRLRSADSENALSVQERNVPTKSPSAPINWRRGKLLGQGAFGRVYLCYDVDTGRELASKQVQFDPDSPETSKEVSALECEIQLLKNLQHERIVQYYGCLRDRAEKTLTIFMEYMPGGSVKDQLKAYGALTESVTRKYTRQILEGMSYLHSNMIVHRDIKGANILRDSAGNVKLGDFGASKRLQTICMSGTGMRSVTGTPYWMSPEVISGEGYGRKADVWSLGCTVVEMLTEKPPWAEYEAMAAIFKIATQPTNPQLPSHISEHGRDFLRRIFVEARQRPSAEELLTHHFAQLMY
# MEKK2 WT-MEK5: raises or lowers MEK5 binding to wildtype human MEKK2 PB1 domain; hit rate 1.1% among 290,000; Q9Y2U5; binding response (% of control), % at 10 µM; bead flow cytometry, Alexa488-MEK5 binding to MEKK2 WT; actives lie on both sides; in the data active = binding response below about 67% or above about 130%
# FID counter: fluorescent intercalator displacement, NS3 helicase counter-screen; DNA fluorescent intercalator displacement, fluorescence; inhibition, % at 7.9 µM; hit rate 0.17% among 290,000; AID 1845; in the data active = inhibition above about 37%;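 also: 0% = vehicle and 100% = reference compound; higher means more ethidium bromide displaced from hairpin DNA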
# T cruzi repl: T. cruzi replication inhibition | T. cruzi beta-gal in NIH3T3, luminescence, 90 h | inhibition, % (no concentration beside the values) | hit rate 1.4% among 300,000;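 active = mean inhibition across valid replicates above about 55%, limit read from the data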;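 also: signal also drops with host cell toxicity which is not excluded here; 0% = plate median of DMSO wells and 100% = zero luminescence signal; higher percent means less beta-gal luminescence so fewer parasites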
#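 Test system: β-gal T. cruzi (Tulahuen C4) inside NIH/3T3 cells / Quantity: 5,000 cells/well / Measured by: luminescence from GalScreen with 0.05% NP40, read after 60 min / Medium: DMEM plus 2% FBS / Measure: parasite load inhibition, % / Reagent: Tulahuen C4 trypomastigotes, 5000/well / Schedule: co-culture of at least 90 h after 3 h attachment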
# MEKK2wt confirm: raises or lowers MEK5 binding to wildtype human MEKK2, retest; shares compounds with MEKK3 PB1 HTS; bead flow cytometry, Alexa488-MEK5 binding to MEKK2 WT; actives lie on both sides; binding response (% of control), % at 10 µM; hit rate 2.4% among 5,900; AID 1892; in the data active = binding response below about 16% or above about 210%; inactive = in between
# MEKK2mut confirm: signal of MEK5 binding to mutant human MEKK2, retest. shares compounds with MEKK3 PB1 HTS. bead flow cytometry, Alexa488-MEK5 binding to MEKK2 mutant. percent response, % at 10 µM. hit rate 2% among 5,900. AID 1893; in the data active = percent response mostly above about 71%, no sharp cut-off; inactive = mostly below about 38%;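 also: higher means compound restores mutant binding toward wildtype level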
# MEKK3-MEK5 inh: MEKK3-MEK5 PB1 inhibition, single concentration confirmation; shares compounds with MEKK3 PB1 HTS; bead flow cytometry, Alexa488-MEK5 binding to MEKK3; active compounds read low; binding response (% of control), % at 10 µM; hit rate 1.8% among 5,900; AID 1894;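 active = binding response below 72% of control, or above a set upper limit, though filed actives all read lower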;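 also: 100% = DMSO only wells and 0% = binding blocked by excess unlabeled MEK5; lower values mean stronger disruption of MEK5 binding to MEKK3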
# Numbers without * were called inactive; · = no result given; [ ] = another dose, or the depositor's remark. A selection: hits, their analogues and other compounds. The true share with any hit is near 4.1%.
SMILES,MEKK2 mut-MEK5,NS3 helicase inh,MEKK3 PB1 HTS,MEKK2 WT-MEK5,FID counter,T cruzi repl,MEKK2wt confirm,MEKK2mut confirm,MEKK3-MEK5 inh
CSCCC(C(=O)OCC(=O)c1ccc(C)c(C)c1)N1C(=O)c2cc(Cl)c(Cl)cc2C1=O (stereo unspecified),-15,-1,2.0*[inhibitor],2.0*[inhibitor],-10,-2,90,-4,97
Cc1sc(NC(=O)c2ccccc2)c(C(c2ccccn2)N2CCN(CCO)CC2)c1C (stereo unspecified),0,-23,140*,111,1,10,1.0*[inhibitor],-29,2.0*
Cc1cc(/C=N/N2CCN(C)CC2)c(C)n1-c1ccc(Cl)cc1,23,-28,95,125,-2,44,·,·,·
O=C(COc1ccc(/C=N/NC(=O)C(=O)N2CCCCCC2)cc1)Nc1ccccc1Cl,11,0,99,114,-33,0,·,·,·
Cc1ccc(C)c(NC(=S)Nc2cccc3cnccc23)c1,-19,-9,81,76,5,12,·,·,·
O=C(c1nn(-c2ccccc2)c(=O)c2ccccc12)N1CCN(c2ncccn2)CC1,-5,4,103,94,-13,-2,·,·,·
CC(=O)N=c1c(C#N)cc2c(=O)n3ccccc3nc2n1Cc1ccccc1,1,4,135*,105,4,20,114,14,91
O=C(Nc1cccc(Cl)c1)Nc1cc(S(=O)(=O)N2CCCCC2)ccc1Cl,78*,0,102,131,3,55*,124,1,103
O=C(CN1C(=O)CSCC1=O)Nc1ccc2c(c1)OCO2,0,-1,136*,103,2,-5,100,2,104
CC(=O)c1ccc(NC(=O)C(C)Sc2n[nH]c(-c3cccnc3)n2)cc1 (stereo unspecified),0,11,103,101,-11,-8,·,·,·
O=C1c2cccc3cccc(c23)C(=O)N1CCN1CCN(CC(O)COc2ccc3ccccc3c2)CC1 (stereo unspecified),5,-52,111,149*,0,34,178,43,105
O=C(NNC(=O)C1CC(c2cccnc2)=NO1)Nc1ccccc1F (stereo unspecified),95*,15,105,31*,-2,-5,98,-1,97
COc1ccc(F)c(CN2CCCC(CO)(Cc3cccc(Cl)c3)C2)c1 (stereo unspecified),5,-13,106,106,0,31,·,·,·
Cc1ccc(NC(=O)CSCC(=O)Nc2cc(Cl)ccc2N2CCOCC2)cc1,·,·,·,·,·,7,·,·,·
Cc1cc(Cl)ccc1NC(=S)N(CCCN1CCOCC1)Cc1cccs1,0,-1,128*,106,-1,11,108,3,105
Cc1occc1-c1nnc(SCC(=O)N2CCOCC2)o1,-18,7,2.0*[inhibitor],3.0*[inhibitor],3,-7,102,-1,102
CCOC(=O)C1CCCN(Cc2cccs2)C1 (stereo unspecified),-18,-1,1.0*[inhibitor],-3.0*[inhibitor],7,8,104,6,106
COc1ccc(CCNCc2cc(C)n(-c3ccc(OC)cc3)c2C)cc1,61*,-41,97,184*,31,65*,148,22,99
CCN(CC(=O)Nc1ccc(C)c(F)c1)CC(=O)NC(C)(C)C,3,2,101,104,-15,-15,·,·,·
C=C(C)CN=c1scc(C)n1/N=C/c1ccco1,-9,4,77*[inhibitor],85,-3,0,73,-11,73
O=C(/C=C\N1CCOCC1)c1ccc(Br)cc1,13,23,112,114,-5,1,·,·,·
COC(=O)CNC(=O)Cn1nc(C)c([N+](=O)[O-])c1C,-1,2,98,99,1,-9,·,·,·
CC(C)c1ccc(C2N3CC4([N+](=O)[O-])CN2CC([N+](=O)[O-])(C3)C4(C)C)cc1 (stereo unspecified),-1,0,71*[inhibitor],95,-1,-4,95,-8,96
CN(C)C(=O)c1ccc(NC(=O)c2cccc(S(=O)(=O)N3CCCc4ccccc43)c2)cc1,·,·,·,·,·,24,·,·,·
COC(=O)c1ccc2c(=O)n(CCCCCC(=O)NCc3ccc4c(c3)OCO4)c(=O)[nH]c2c1,-12,-8,65*[inhibitor],66,-10,-1,103,7,101
SMILES,MEKK2 mut-MEK5,NS3 helicase inh,MEKK3 PB1 HTS,MEKK2 WT-MEK5,FID counter,T cruzi repl,MEKK2wt confirm,MEKK2mut confirm,MEKK3-MEK5 inh
O=C(COC(=O)/C=C/c1cccc(Cl)c1)NCCC1=CCCCC1,2,-8,130*,109,-10,-8,103,3,104
Cc1ccc(N2C(=O)c3ccc(C(=O)N4CCN(Cc5ccccc5)CC4)cc3C2=O)cc1,-1,-11,107,105,-13,-12,·,·,·
O=C(Nc1cccc(NS(=O)(=O)c2ccc(S(=O)(=O)NC3CC3)cc2)c1)c1ccccn1,5,-7,124*,114,-9,-5,101,1,108
Cn1c(N)c(C(=O)COC(=O)COc2ccccc2C#N)c(=O)n(C)c1=O,4,-2,112,104,-7,-10,·,·,·
COc1ccc(-c2coc3c(CN4CCCCC4)c(O)c(CN4CCCCC4)c(O)c3c2=O)cc1,18,-49,107,144*,4,49,150,31,105
CNC(=O)COC(=O)/C=C/c1cn(-c2ccccc2)nc1-c1ccc2c(c1)OCCO2,-3,-22,107,105,-18,20,·,·,·
COC(=O)C1=C(C)NC(C)=C(C(=O)OC)C1c1ccc(OC(=O)c2oc3ccccc3c2C)c(OC)c1,-2,2,99,98,-3,-10,·,·,·
CCCn1nnc(NC(=O)c2cccc(Cl)c2)n1,5,2,110,104,0,-5,·,·,·
COCC(=O)OCC(=O)Nc1ccc(Cl)cc1[N+](=O)[O-],-19,-6,32*[inhibitor],44*[inhibitor],3,9,99,-2,101
COc1ccc(NC(=O)COC(=O)CNS(=O)(=O)c2ccc(F)c(F)c2F)cc1OC,0,1,135*,105,-2,-9,103,5,107
O=C(OCCOCCN=C1NS(=O)(=O)c2ccccc21)c1ccccc1,-5,-9,99,97,-10,1,·,·,·
Brc1ccc(-c2nc3ncccn3c2NC2CCCCC2)o1,8,2,129*,123,-1,3,101,4,102
Cc1[nH]c2ccccc2c1N=Nc1cccc(C(=O)O)c1,1,17,68*[inhibitor],95,-7,-18,107,4,106

# From PubChem BioAssay
